Reference: ChEMBL document CHEMBL1949601, “γ-Carbolines: a novel class of cannabinoid agonists with high aqueous solubility and restricted CNS penetration” (Bioorg Med Chem Lett, 2012)
Values after ≈ are worked out from the molar mass of the structure shown.

What was measured:
[1] = target: Melanin-concentrating hormone receptor 1 (Homo sapiens) (UniProt Q99705); experiment: Activity at human MCH1 receptor at 10 uM
[2] = target: Corticotropin-releasing factor receptor 1 (Homo sapiens) (UniProt P34998); experiment: Activity at human CRF1 receptor at 10 uM
[3] = target: Type-1 angiotensin II receptor (Homo sapiens) (UniProt P30556); experiment: Activity at human AT1 receptor at 10 uM
Type-1 angiotensin II receptor (Homo sapiens), sequence (P30556 whole entry): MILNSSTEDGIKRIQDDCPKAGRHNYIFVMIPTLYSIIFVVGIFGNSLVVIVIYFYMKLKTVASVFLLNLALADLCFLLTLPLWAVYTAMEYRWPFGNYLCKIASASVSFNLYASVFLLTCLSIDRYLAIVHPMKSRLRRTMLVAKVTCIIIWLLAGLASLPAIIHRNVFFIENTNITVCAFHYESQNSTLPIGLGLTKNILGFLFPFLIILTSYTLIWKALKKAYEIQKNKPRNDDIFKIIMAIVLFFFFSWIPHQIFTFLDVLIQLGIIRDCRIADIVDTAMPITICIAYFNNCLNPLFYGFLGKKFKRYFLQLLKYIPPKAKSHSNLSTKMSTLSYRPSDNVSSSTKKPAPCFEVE

[4] = target: Vasopressin V1b receptor (Homo sapiens) (UniProt P47901); experiment: Activity at human V1B receptor at 10 uM
[5] = Ratio of drug uptake in brain to plasma of mouse; format: ADME, cell-free; settings: read-out: BPR
Method in brief: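 Compound given sc or po; blood and brain sampled 30 or 60 min post-dose; total plasma and brain concentrations by protein precipitation (brain homogenised) and LC–MS/MS; brain values corrected for 2% blood contamination; brain/plasma ratio calculated.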

[6] = Aqueous solubility of the compound at pH 7.4; format: physicochemical
[7] = target: Endothelin-1 receptor (Homo sapiens) (UniProt P25101); experiment: Activity at human ETA receptor at 10 uM
[8] = Half life in iv dosed Sprague-Dawley rat; format: ADME, organism-based; settings: in vivo
[9] = target: Growth hormone secretagogue receptor type 1 (Homo sapiens) (UniProt Q92847); experiment: Activity at human GHS receptor at 10 uM
Growth hormone secretagogue receptor type 1 (Homo sapiens), sequence (Q92847 whole entry): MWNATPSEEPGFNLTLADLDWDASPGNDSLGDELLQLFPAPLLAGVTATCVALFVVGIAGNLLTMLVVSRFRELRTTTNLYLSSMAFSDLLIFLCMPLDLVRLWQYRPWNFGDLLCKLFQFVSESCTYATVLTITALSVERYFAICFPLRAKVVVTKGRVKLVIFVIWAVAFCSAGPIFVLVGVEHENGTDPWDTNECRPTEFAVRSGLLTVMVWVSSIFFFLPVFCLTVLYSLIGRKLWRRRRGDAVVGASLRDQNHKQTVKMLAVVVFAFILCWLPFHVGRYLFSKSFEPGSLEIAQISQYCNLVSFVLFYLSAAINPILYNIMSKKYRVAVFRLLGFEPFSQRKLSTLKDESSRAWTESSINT

[10] = Oral bioavailability in Sprague-Dawley rat; format: ADME, organism-based; settings: in vivo
[11] = target: Alpha-2A adrenergic receptor (Homo sapiens) (UniProt P08913); experiment: Activity at human alpha2a adrenergic receptor at 10 uM
[12] = target: D(2) dopamine receptor (Homo sapiens) (UniProt P14416); experiment: Activity at human dopamine2L receptor at 10 uM
[13] = Ratio of drug uptake in brain to plasma of Sprague-Dawley rat at 1 mg/kg, sc; format: ADME, organism-based; design: dose 1 mg/kg, route subcutaneous; settings: read-out: BPR
[14] = test system: Brain; experiment: Drug uptake in brain of Sprague-Dawley rat at 0.35 to 1.4 mg/kg, sc; format: ADME, organism-based; design: dose 0.35-1.4 mg/kg, route subcutaneous; settings: in vivo, read-out: Drug uptake
Method in brief: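 Rats dosed sc at 0.35, 0.70 and 1.4 mg/kg in carrageenan model; brain homogenised, protein precipitated with ACN, centrifuged 9000g 30 min at 4 °C, measured by reversed-phase LC–MS/MS against serial-dilution calibration curve; brain corrected for 2% blood contamination.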

[15] = target: Beta-1 adrenergic receptor (Homo sapiens) (UniProt P08588); experiment: Activity at human beta1 adrenergic receptor at 10 uM
[16] = target: Urotensin-2 receptor (Mus musculus) (UniProt Q8VIH9); experiment: Activity at mouse UT2 receptor at 10 uM
[17] = Apparent permeability across human Caco2 cells; format: ADME, cell-based; settings: Caco-2
[18] = Metabolic stability in human liver microsomes; format: ADME, Microsome; settings: read-out: Stability
[19] = target: C-C chemokine receptor type 5 (Homo sapiens) (UniProt P51681); experiment: Activity at human CCR5 at 10 uM
C-C chemokine receptor type 5 (Homo sapiens), sequence (P51681 whole entry, looked up): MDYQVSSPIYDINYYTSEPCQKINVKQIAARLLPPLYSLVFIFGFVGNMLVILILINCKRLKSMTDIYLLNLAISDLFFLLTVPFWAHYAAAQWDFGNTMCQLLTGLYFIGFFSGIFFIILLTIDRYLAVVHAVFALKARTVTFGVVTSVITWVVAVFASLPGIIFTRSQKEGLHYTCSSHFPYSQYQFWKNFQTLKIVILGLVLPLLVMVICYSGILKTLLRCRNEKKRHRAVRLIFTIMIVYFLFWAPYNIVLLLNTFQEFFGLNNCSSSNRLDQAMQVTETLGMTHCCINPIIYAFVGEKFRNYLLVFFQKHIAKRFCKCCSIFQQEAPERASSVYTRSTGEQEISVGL

[20] = Activity at nAChR receptor at 10 uM
[21] = target: Mitogen-activated protein kinase 1 (Mus musculus) (UniProt P63085); experiment: Activity at mouse ERK2 receptor at 10 uM
[22] = target: Cytochrome P450 3A4 (Homo sapiens, UniProt P08684); experiment: Inhibition of CYP3A4; format: ADME
Cytochrome P450 3A4, sequence (P08684 whole entry): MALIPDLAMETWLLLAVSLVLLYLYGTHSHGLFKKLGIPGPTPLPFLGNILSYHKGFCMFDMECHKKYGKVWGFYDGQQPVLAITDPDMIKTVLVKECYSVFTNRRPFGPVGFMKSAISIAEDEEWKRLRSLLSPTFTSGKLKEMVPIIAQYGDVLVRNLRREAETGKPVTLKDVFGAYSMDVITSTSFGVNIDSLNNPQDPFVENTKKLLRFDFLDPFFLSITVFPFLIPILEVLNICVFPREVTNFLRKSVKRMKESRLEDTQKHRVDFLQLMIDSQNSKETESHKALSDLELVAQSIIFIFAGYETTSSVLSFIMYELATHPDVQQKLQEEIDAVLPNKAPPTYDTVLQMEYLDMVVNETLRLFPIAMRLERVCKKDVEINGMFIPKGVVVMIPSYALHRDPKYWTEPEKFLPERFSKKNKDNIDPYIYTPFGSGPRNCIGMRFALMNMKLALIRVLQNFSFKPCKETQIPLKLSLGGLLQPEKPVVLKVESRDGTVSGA

[23] = target: Prostaglandin G/H synthase 1 (Homo sapiens) (UniProt P23219); experiment: Activity at human COX1 receptor at 10 uM
[24] = target: Cannabinoid receptor 1 (Homo sapiens, UniProt P21554); experiment: Displacement of [3H]-CP55,940 from human CB1 receptor expressed in HEK293 cells; format: cell-based
[25] = target: fMet-Leu-Phe receptor (Homo sapiens) (UniProt P21462); experiment: Activity at human FPR1 receptor at 10 uM
[26] = target: Prokineticin receptor 1 (Mus musculus) (UniProt Q9JKL1); experiment: Activity at mouse GPR73 receptor at 10 uM
[27] = target: C-C chemokine receptor type 2 (Homo sapiens) (UniProt P41597); experiment: Activity at human CCR2b at 10 uM
[28] = target: MAO-A (Homo sapiens, UniProt P21397); experiment: Activity at human MAO-A receptor at 10 uM; settings: read-out: Activity
[29] = target: Bombesin receptor subtype-3 (Homo sapiens) (UniProt P32247); experiment: Activity at human BRS3 at 10 uM
[30] = test system: Rattus norvegicus; experiment: Toxicity in Sprague-Dawley rat carrageenan pain model assessed as hypoactivity at 0.35 to 1.4 mg/kg, sc; format: organism-based; design: dose 0.35-1.4 mg/kg, route subcutaneous; settings: in vivo
Method in brief: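 Carrageenan-model rats given 0.35–1.4 mg/kg sc; hypoactivity scored 0 absent, 1 mild, 2 moderate, 3 severe; ptosis and exophthalmos also checked. n = 7; mean ± SEM; one-way ANOVA, Holm-Sidak versus vehicle.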

[31] = target: Prokineticin-2 (Rattus norvegicus) (UniProt Q8R413); experiment: Activity at rat PK2 receptor at 10 uM
Prokineticin-2 (Rattus norvegicus), sequence (Q8R413 whole entry): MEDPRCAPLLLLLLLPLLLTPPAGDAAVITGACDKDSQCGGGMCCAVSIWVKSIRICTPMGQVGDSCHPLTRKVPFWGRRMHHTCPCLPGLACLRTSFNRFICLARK

[32] = target: N-formyl peptide receptor 2 (Homo sapiens) (UniProt P25090); experiment: Activity at human FPRL1 receptor at 10 uM
N-formyl peptide receptor 2 (Homo sapiens), sequence (P25090 whole entry): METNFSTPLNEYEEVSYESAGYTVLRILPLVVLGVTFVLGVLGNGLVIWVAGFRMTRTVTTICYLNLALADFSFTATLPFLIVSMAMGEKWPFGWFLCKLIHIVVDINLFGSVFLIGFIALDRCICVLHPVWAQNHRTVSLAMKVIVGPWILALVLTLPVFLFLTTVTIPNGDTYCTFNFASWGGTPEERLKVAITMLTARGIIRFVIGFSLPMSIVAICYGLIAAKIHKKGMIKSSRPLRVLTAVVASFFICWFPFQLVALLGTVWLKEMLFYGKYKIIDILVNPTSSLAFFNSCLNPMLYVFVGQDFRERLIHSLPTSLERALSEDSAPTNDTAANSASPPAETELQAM

[33] = target: C-X-C chemokine receptor type 6 (Homo sapiens) (UniProt O00574); experiment: Activity at human CXCR6 receptor at 10 uM
C-X-C chemokine receptor type 6 (Homo sapiens), sequence (O00574 whole entry, looked up): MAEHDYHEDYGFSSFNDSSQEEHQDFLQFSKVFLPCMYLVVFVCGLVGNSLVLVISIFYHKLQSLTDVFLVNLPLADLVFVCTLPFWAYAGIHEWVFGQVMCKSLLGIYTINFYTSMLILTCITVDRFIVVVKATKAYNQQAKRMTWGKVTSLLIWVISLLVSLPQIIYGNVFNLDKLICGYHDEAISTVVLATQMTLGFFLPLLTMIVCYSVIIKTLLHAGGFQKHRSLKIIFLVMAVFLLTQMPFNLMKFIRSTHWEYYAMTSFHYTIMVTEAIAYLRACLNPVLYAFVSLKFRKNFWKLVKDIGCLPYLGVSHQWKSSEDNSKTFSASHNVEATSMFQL

[34] = target: Histamine H1 receptor (Homo sapiens) (UniProt P35367); experiment: Activity at human histamine H1 receptor at 10 uM
Histamine H1 receptor (Homo sapiens), sequence (P35367 whole entry): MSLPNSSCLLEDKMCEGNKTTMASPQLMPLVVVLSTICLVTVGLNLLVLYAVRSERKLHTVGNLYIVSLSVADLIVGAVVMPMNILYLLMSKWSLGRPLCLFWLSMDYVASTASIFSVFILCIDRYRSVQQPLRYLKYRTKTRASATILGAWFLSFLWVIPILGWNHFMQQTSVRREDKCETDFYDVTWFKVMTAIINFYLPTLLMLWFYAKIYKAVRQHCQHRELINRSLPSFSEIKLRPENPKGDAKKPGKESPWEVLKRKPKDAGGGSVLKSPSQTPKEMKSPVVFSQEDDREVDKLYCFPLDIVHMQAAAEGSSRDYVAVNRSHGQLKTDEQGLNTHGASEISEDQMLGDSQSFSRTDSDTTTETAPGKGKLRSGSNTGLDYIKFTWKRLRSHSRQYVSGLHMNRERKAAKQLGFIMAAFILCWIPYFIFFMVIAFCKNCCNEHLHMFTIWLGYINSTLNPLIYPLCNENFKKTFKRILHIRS

[35] = target: Cannabinoid receptor 1 (Mus musculus, UniProt P47746); experiment: Agonist activity at CB1 receptor in field-stimulated mouse vas deferens; format: functional, tissue-based
Cannabinoid receptor 1 (Mus musculus, UniProt P47746), sequence (P47746 whole entry): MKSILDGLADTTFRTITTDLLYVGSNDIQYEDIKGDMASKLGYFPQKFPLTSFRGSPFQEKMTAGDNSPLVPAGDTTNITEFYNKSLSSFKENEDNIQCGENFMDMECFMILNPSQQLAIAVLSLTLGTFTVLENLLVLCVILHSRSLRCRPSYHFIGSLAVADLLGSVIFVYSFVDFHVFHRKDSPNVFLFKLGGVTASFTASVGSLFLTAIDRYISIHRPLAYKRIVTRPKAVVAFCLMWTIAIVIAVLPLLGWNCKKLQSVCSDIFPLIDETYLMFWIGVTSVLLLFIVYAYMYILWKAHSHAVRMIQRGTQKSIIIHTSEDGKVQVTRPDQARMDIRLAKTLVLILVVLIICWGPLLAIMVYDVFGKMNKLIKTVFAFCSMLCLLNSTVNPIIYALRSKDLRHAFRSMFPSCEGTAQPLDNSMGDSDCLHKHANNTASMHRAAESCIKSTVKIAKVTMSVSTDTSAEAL
Method in brief: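 Isolated mouse vas deferens under electrical field stimulation, used as an intact tissue assay of CB1 agonism at the native receptor.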

[36] = target: Muscarinic acetylcholine receptor M4 (Homo sapiens) (UniProt P08173); experiment: Activity at human M4 receptor at 10 uM
Muscarinic acetylcholine receptor M4 (Homo sapiens), sequence (P08173 whole entry): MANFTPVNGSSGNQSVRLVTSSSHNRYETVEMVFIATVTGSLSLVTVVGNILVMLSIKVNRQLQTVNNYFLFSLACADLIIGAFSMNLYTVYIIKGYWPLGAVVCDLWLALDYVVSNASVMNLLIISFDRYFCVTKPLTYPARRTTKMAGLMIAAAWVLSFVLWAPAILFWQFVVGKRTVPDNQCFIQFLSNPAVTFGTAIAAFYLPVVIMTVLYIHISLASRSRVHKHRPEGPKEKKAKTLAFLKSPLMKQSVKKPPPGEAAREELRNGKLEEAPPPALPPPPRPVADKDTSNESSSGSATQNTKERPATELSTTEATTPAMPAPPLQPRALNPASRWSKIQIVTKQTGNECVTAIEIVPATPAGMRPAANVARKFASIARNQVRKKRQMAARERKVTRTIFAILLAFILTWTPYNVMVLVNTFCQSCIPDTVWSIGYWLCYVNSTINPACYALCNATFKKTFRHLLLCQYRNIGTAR

[37] = target: Mu-type opioid receptor (Homo sapiens, UniProt P35372); experiment: Inhibition of human MOR
[38] = target: Muscarinic acetylcholine receptor M2 (Homo sapiens) (UniProt P08172); experiment: Activity at human M2 receptor at 10 uM
[39] = Activity at L-Type Calcium channel at 10 uM
[40] = target: C-X-C chemokine receptor type 2 (Homo sapiens) (UniProt P25025); experiment: Activity at human CXCR2 receptor at 10 uM
C-X-C chemokine receptor type 2 (Homo sapiens), sequence (P25025 whole entry): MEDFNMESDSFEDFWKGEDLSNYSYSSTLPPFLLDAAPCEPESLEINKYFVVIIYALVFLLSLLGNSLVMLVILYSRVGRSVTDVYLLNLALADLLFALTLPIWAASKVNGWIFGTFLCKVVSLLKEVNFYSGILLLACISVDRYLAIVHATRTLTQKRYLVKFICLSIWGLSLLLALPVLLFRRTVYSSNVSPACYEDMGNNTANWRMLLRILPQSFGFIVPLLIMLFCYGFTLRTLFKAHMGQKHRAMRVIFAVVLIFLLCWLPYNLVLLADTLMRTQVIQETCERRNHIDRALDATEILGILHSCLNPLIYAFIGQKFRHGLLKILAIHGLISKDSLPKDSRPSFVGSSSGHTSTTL

[41] = target: Adenosine receptor A3 (Rattus norvegicus) (UniProt P28647); experiment: Activity at rat A3 receptor at 10 uM
[42] = target: Glucagon-like peptide 1 receptor (Homo sapiens) (UniProt P43220); experiment: Activity at human GLP1 receptor at 10 uM
[43] = Clearance in iv dosed Sprague-Dawley rat; format: ADME, organism-based; settings: in vivo
[44] = target: Kappa-type opioid receptor (Homo sapiens, UniProt P41145); experiment: Inhibition of human KOR
Kappa-type opioid receptor, sequence (P41145 whole entry): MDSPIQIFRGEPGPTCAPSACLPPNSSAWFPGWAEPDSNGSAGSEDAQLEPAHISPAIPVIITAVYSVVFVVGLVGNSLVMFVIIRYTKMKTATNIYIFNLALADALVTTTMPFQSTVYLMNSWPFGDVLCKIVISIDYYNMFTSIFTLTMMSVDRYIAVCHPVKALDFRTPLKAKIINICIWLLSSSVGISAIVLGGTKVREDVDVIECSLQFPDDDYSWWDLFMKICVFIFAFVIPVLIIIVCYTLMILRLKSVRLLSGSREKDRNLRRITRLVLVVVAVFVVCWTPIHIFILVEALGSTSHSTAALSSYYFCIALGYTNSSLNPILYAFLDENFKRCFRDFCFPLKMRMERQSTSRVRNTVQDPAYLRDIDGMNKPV

[45] = target: Somatostatin receptor type 4 (Homo sapiens) (UniProt P31391); experiment: Activity at human SST4 receptor at 10 uM
[46] = target: Cytochrome P450 2D6 (Homo sapiens, UniProt P10635); experiment: Inhibition of CYP2D6; format: ADME
[47] = target: Melanocortin receptor 4 (Homo sapiens) (UniProt P32245); experiment: Activity at human MC4 receptor at 10 uM

Melanin-concentrating hormone receptor 1 (Homo sapiens), sequence (Q99705 whole entry): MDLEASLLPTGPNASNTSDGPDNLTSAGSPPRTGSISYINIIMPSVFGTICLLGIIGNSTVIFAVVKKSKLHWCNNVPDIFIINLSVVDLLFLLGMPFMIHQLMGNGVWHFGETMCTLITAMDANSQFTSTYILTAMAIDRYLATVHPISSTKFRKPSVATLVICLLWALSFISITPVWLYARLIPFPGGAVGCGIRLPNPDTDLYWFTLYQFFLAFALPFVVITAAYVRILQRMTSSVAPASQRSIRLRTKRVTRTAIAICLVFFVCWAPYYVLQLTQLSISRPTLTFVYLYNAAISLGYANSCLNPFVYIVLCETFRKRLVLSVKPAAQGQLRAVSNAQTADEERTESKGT

## CCS(=O)(=O)n1c2c(c3cc(C(=O)N4CCC(C)CC4)ccc31)CN(C1CCOCC1)CC2
[1]
  Activity: < 50%
[2]
  Activity: < 50%
[3]
  Activity: < 50%
[4]
  Activity: < 50%
[5]
  Kp: 0.05
[6]
  solubility: 480 µg/mL (≈ 1010 µM)
[7]
  Activity: < 50%
[8]
  half-life: 37.8 min
[9]
  Activity: < 50%
[10]
  bioavailability: 16%
[11]
  Activity: < 50%
[12]
  Activity: < 50%
[13]
  Kp: 0.07
[14]
  concentration: 10 nM
[15]
  Activity: < 50%
[16]
  Activity: < 50%
[17]
  Papp: 13 ×10⁻⁶ cm/s
[18]
  microsomal CLint: 52 µL/min/mg
[19]
  Activity: < 50%
[20]
  Activity: < 50%
[21]
  Activity: < 50%
[22]
  IC50: > 20 µM
[23]
  Activity: < 50%
[24]
  Ki: 120 nM
[25]
  Activity: < 50%
[26]
  Activity: < 50%
[27]
  Activity: < 50%
[28]
  activity at 10 µM: < 50%
[29]
  Activity: < 50%
[30]
  Activity: Non-toxic
[31]
  Activity: < 50%
[32]
  Activity: < 50%
[33]
  Activity: < 50%
[34]
  Activity: < 50%
[35]
  IC50: 1.9 nM
[36]
  Activity: < 50%
[37]
  IC50: > 10 µM
[38]
  Activity: < 50%
[39]
  Activity: < 50%
[40]
  Activity: < 50%
[41]
  Activity: < 50%
[42]
  Activity: < 50%
[43]
  clearance: 28 mL/min/kg
[44]
  IC50: > 10 µM
[45]
  Activity: < 50%
[46]
  IC50: > 20 µM
[47]
  Activity: < 50%
